The record followed here is ChEMBL document CHEMBL5329220, “Discovery of pyrazolopyrimidines that selectively inhibit CSF-1R kinase by iterative design, synthesis and screening against glioblastoma cells” (RSC Med Chem, 2023).

The structures appear in SMILES notation. Calls of active or inactive are those of the source. The calls are words filed in the database; no cut-off is given here.

In general, EC50 refers to the midpoint of the concentration-response curve.

Test [1] has as its system T98. The test is described as follows: Antiproliferative activity against human T98 cells assessed as reduction in cell viability at 3 to 30 uM incubated for 5 days by PrestoBlue reagent based fluorescence assay. It counts as functional. To be noted: dose 3-30 µM, time 5.0 day. The procedure, abridged: (§1)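 U87 (1×10^3/well) and T98 (5×10^2/well) cells in DMEM with 10% FBS and 2 mM L-glutamine, grown 48 h at 37 °C, 5% CO2, then medium replaced. Compounds added from 20× intermediate dilutions at 3, 10 and 30 μM for 5 d, in triplicate; DMSO 0.1% v/v control. PrestoBlue 60–90 min, fluorescence ex 540/em 590 nm. Normalised to untreated cells; 4-parameter logistic fit, minimum constrained to zero.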

The test system of test [2] is U-87 MG. The test is described as follows: Antiproliferative activity against human U87 cells assessed as reduction in cell viability incubated for 5 days by PrestoBlue reagent based fluorescence assay. Format: functional, U-87MG ATCC. To be noted: 120 h. In a few lines: (§2)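 Cells seeded in DMEM/10% FBS/2 mM L-glutamine (U87 1×10^3, T98 5×10^2 per well), allowed 48 h at 37 °C, then given fresh medium plus compound from 20× intermediate stocks; untreated wells had 0.1% v/v DMSO. After 5 d, PrestoBlue reading (ex 540, em 590 nm, 60–90 min). EC50 from 4-parameter logistic fit of values normalised to untreated cells, bottom fixed at zero.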

Test [3] deals with T98. Description: Antiproliferative activity against human T98 cells assessed as reduction in cell viability incubated for 5 days by PrestoBlue reagent based fluorescence assay. It counts as functional. To be noted: T98, 120 h. In a few lines: as §2
Test [4] has as its system U-87 MG. The test is described as follows: Antiproliferative activity against human U87 cells assessed as reduction in cell viability incubated at 3 to 30 uM for 5 days by PrestoBlue reagent based fluorescence assay. It counts as functional. To be noted: U-87MG ATCC, dose 3-30 µM, time 5.0 day. In a few lines:
as §1

The subject of test [5] is E21. Description: Antiproliferative activity against human E21 cells assessed as reduction in cell survival incubated for 72 hrs by Hoechst staining based nuclei count assay.
Test [6] has as its system E57. Description: Antiproliferative activity against human E57 cells assessed as reduction in cell viability at 0.01 to 10 uM incubated for 72 hrs by Hoechst staining based nuclei count assay. As to conditions: dose 0.01-10 µM.
Test [7] relates to E57. The test is described as follows: Antiproliferative activity against human E57 cells assessed as phenotypic change at 1 to 2.5 uM incubated for 72 hrs in presence of INK128 by Hoechst 33342/ Alexa Fluor 488 staining based PCA analysis. To be noted: dose 1-2.5 µM.
Test [8] relates to E21. The test is described as follows: Antiproliferative activity against human E21 cells assessed as phenotypic change at 1 to 5 uM incubated for 72 hrs in presence of INK128 by Hoechst 33342/ Alexa Fluor 488 staining based PCA analysis. Format: functional, cell-based. As to conditions: dose 1-5 µM. In a few lines: (§3)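 Patient-derived glioma stem cells kept in laminin-coated DMEM/F12 with FGF, EGF, B27 and N2, plated at 500–1500 cells/well on laminin (10 μg mL−1). After overnight attachment, dosed in triplicate with 0.1% DMSO final, 72 h at 37 °C. Live MitoTracker DeepRed (final 300 nM, 30 min), formaldehyde fixation (final 4%), Cell Painting staining and imaging, CellProfiler features, PCA of phenotypic profiles.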

Test [9] concerns E21. The test is described as follows: Antiproliferative activity against human E21 cells assessed as reduction in cell viability at 0.01 to 10 uM incubated for 72 hrs by Hoechst staining based nuclei count assay. As to conditions: dose 0.01-10 µM.
Test [10] has as its system E31. Description: Antiproliferative activity against human E31 cells assessed as phenotypic change at 1 to 5 uM incubated for 72 hrs in presence of INK128 by Hoechst 33342/ Alexa Fluor 488 staining based PCA analysis. It counts as functional, cell-based. To be noted: dose 1-5 µM. In a few lines:
as §3

For the compound `CNc1ncc2c(C#CCN3CCCC(N(C)C)C3)nn(C3CCCCC3)c2n1` (stereo not given), in test [1], the result was Active. Take `CNc1ncc2c(C#CCN3CCCC(N(C)C)C3)nn(CC3CCCC3)c2n1` (racemic): the 50% effective concentration (EC50) in test [2] came out at 5 µM; in test [3], 10.8 µM. Take `CN(C)C1CCCN(CC#Cc2nn(CC3CCCCC3)c3nc(NC(C)(C)C)ncc23)C1` (stereo not given): the result in [1] and in [4] was Active.

As for `CNc1ncc2c(C#CCN3CCC(N(C)C)CC3)nn(CC3CCCC3)c2n1`, the EC50 in [2] came to 15.9 µM; in [3], 14.8 µM.

Regarding `CN(C)C1CCCN(CC#Cc2nn(C3CCCC3)c3nc(NC(C)(C)C)ncc23)C1` (stereo not given), the result in [1] and in [4] was Active. Also, in test [5], the Activity entry was “Dose-Dependent Effect”. As for `CC1CCN(CC#Cc2nn(CC3CCCC3)c3ncnc(N)c23)CC1`, the EC50 in test [2] and in test [3] was less than 30 µM in each case. With `CN(C)C1CCN(CC#Cc2nn(C3CCCCC3)c3nc(NC(C)(C)C)ncc23)C1` (stereo not given), the EC50 in test [2] was 2.71 µM; in test [3] it was 2.54 µM. Moreover, the Activity entry in test [5] was “Dose-Dependent Effect”. For the compound `CCOC(=O)N1CCN(CC#Cc2nn(CC3CCCC3)c3nc(NC)ncc23)CC1`, the outcome in test [1] was Active.

As to `CNc1ncc2c(C#CCN3CCCC(N(C)C)C3)nn(CC3CCCCC3)c2n1` (stereo not given), the outcome in test [1] was Active. For `CN(C)C1CCCN(CC#Cc2nn(C3CCCCC3)c3nc(NC(C)(C)C)ncc23)C1` (stereo not given), the outcome in test [1] and in [4] was Active. For the compound `Cn1nnc2c(C(N)=O)ncn2c1=O`, in test [4], the result was Active.

`CNc1ncc2c(C#CCN3CCCCCC3)nn(CC3CCCC3)c2n1`: the concentration for a half-maximal effect (EC50) in [3] was 4.6 µM. On to `CNc1ncc2c(C#CCN3CCC(NC(C)=O)CC3)nn(CC3CCCC3)c2n1`, for which, in test [1], the result was Active. Take `CN(C)C1CCCN(CC#Cc2nn(CC3CCCC3)c3nc(NCc4ccccc4)ncc23)C1` (stereo not given): the EC50 in test [3] was less than 4 µM.

For `CCOC(=O)C1CCN(CC#Cc2nn(CC3CCCC3)c3nc(NC)ncc23)CC1`, in [1], the result was Active. With `CCC(CC)Nc1ncc2c(C#CCN3CCCC(N(C)C)C3)nn(CC3CCCC3)c2n1` (stereo not given), the EC50 in test [3] is less than 4 µM. For the same compound, the Activity result in test [5] was “Dose-Dependent Effect”. `CN(C)C1CCN(CC#Cc2nn(C3CCCC3)c3nc(NCc4ccccc4)ncc23)C1` (stereo not given): the result in [6], in [7], in [8], in test [9] and in [10] was Active. For the same compound, the EC50 in [3] turned out to be 2 µM. For `CNc1ncc2c(C#CCN3CCCC(N(C)C)C3)nn(C3CCCC3)c2n1` (stereo not given), the outcome in test [1] was Active.

Regarding `CCCNc1ncc2c(C#CCN3CCCC(N(C)C)C3)nn(CC3CCCC3)c2n1` (stereo not given), the EC50 in test [3] was less than 4 µM. The same measure, in the same setting: the value for `CN(C)C1CCCN(CC#Cc2nn(CC3CCCC3)c3nc(NC(C)(C)C)ncc23)C1` (stereo not given) was less than 4 µM.
